From the RNAGym collection of RNA variant scans (doi:10.1126/science.aae0568)
Variants at the floor of the assay were thinned out.

B1: tRNA (parent)
chain: GUUCCGUUGGCGUAAUGGUAACGCGUCUCCCUCCUAAGGAGAAGACUGCGGGUUCGAGUCCCGUACGGAACG

Variants of: B1
Test: yeast fitness relative to wild type (ratio to wild type); higher = fitter; tRNA-Arg(CCU), competitive growth, 37 C, YPD
Outline: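 A pool of Saccharomyces cerevisiae strains, each with a tRNA-Arg(CCU) gene variant at the native genomic locus, was competed in YPD at 37°C for 24 hours across six parallel replicates. The variants had been chemically synthesised at a 3% per-site mutation rate over 69 sites, and gene amplicons before and after competition were read by 100-nucleotide paired-end sequencing. Darwinian fitness relative to wild type rested on changes in genotype frequencies. Genotypes required ≥ 100 starting reads, and estimates < 0.5 were set to 0.5.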

Yeast fitness, 0.554:
GUUCCGUUGGCGUAAUGGUAACGCGUCUGCCUUCUAAGGAGAAGACUGCGGGUUCGAGUCCCGUCCGGAACG

Yeast fitness, 0.546:
GUUCCGUUGGCGUAAUGGUAACGCGUCUGCCUCCUAAGGAGAAGAAUGCGGGUUCGAGCCCCGUACGGAACG

Yeast fitness, 0.572:
GUUCCGUUGGCGUAAUGGUAACGCGUCUGCCUCCUAAGGAGAAGACUGAGGGUUCGAGUACCGUACGGAACG

Yeast fitness, 0.718:
GUUCCGUUGGCGUAAUGGUAACGCGUCUGCCUCCUAAGGAGAAGACUGUGGGUUCGAGUCCCGUACGGAACG

Yeast fitness, 0.687:
GUUCCGUUGGCGUAAUGGUAACGCGUCUGCCUCCUAAGGAGAAGAGUGCGGGUUCGAGUCCCGUACGGAACG

Yeast fitness, 0.618:
GUUCCGUUGGCGUAAUGGUAACGCGUCUGCCUCCUAAGGAGAAGAUUGCGGGUUCGAGUCCCGUACGGAUCG

Yeast fitness, 0.563:
GUUCCGUUGGCGUAAUGGUAACGCGUCUGCCUCCUAAGGAGAAGACUGGGGGUUCGAGUCCCGUACGGAACG

Yeast fitness, 0.545:
GUUCCGUUGGCGUAAUGGUAACGCGUCUGCCUUGUAAGGAGAAGACUGCGGGUACGAGUCCCGUACGGAACG

Yeast fitness, 0.593:
GUUCCGUUGGCGUAAUGGUAACGCGUCUGCCUCCUAAGGAGAAGACUGCGGGUUGGGGUCCCGUACGGAACG

Yeast fitness, 0.544:
GUUCCGUUGGCGUAAUGGUAACGCGUCUGCCUCGUAAGGAGAAGAAUGCGGGAUCGAGUCUCGUACGGAACG

Yeast fitness, ≤ 0.5:
GUUCCGUUGGCGUAAUGGUAACGCGUCUGCCUUCUAGGGCGAAGACUGCGGGUUCGCGUCCCGUACGGAACG
GUUCCGUUGGCGUAAUGGUAACGCGUCUGCCUUCUAAGGAGAAGUCUGCGGGUUCGAGUCCCGUACGGAACG
GUUCCGUUGGCGUAAUGGUAACGCGUCUGCCUUCUAAGGAGAAGUCUGCGGGUUCAAGCCCCGUCCGGAGCG
GUUCCGUUGGCGUAAUGGUAACGCGUCUGCCUUCUAAGGAGAACACUCCGGGUUAGAGUCCCGUACGGAACG
GUUCCGUUGGCGUAAUGGUAACGCGUCUGCCUUCCAAAGAGAAGACUGCGGGUUCGAGUCCCGUACGGAACG
GUUCCGUUGGCGUAAUGGUAACGCGUCUGCCUUCUAAGGAGAAGACAGCGGGUUCGAGUCUCGUACGGCACG
GUUCCGUUGGCGUAAUGGUAACGCGUCUGCCUUCUAAGGAGAAGACAGCGGGUUCGAAUCCCGUACGGAACG
GUUCCGUUGGCGUAAUGGUAACGCGUCUGCCUUCUAAGGAGAAGACCGCGGGUUCGAGUCCCGUACGGAACG
GUUCCGUUGGCGUAAUGGUAACGCGUCUGCCUCAUAGGGAGAAGACUGCGGGUUCGAGUACCGUACGGAACG
GUUCCGUUGGCGUAAUGGUAACGCGUCUGCCUCAUAAGGAGAAGACUGCGGGUUCGAGUACCGUACGGAACG
GUUCCGUUGGCGUAAUGGUAACGCGUCUGCCUCAUAAGGAGAAGACUGCGGGUUCGAGUACCGUACGGCACG
GUUCCGUUGGCGUAAUGGUAACGCGUCUGCCUCAUAAGCAGAAGACUGCGGGUUCGAGUCCCGUACGGAACG
GUUCCGUUGGCGUAAUGGUAACGCGUCUGCCUCUUAACGAGAAGACUGCGGGUUAGAGUCCCGUACGGAACG
GUUCCGUUGGCGUAAUGGUAACGCGUCUGCCUCUUAAGGAGAAGACUGCGGGUUCGAGUCCCAUACAGGACG
GUUCCGUUGGCGUAAUGGUAACGCGUCUGCCUCCUAAGGAGAAGAGUCCGGGUUCGAGUCCUGUACGGAACG
GUUCCGUUGGCGUAAUGGUAACGCGUCUGCCUCCUAAGGAGAAGACUGAGGGUUAGAGUCUCGUACGGAACG
GUUCCGUUGGCGUAAUGGUAACGCGUCUGCCUCCUAAGGAGAAGACUGGCGGUUCGAGUCCCGUACGGUCCG
GUUCCGUUGGCGUAAUGGUAACGCGUCUGCCUCCUAAGGAGAAGACUGGGGGGUCGGGUCCCGUACGGAACG
GUUCCGUUGGCGUAAUGGUAACGCGUCUGCCUCCUAAGGAGAAGACUGUGGGUUCGAGUCCCGUACGAAACG
GUUCCGUUGGCGUAAUGGUAACGCGUCUGCCUCCUAAGGAGAAGACUGUGGGCUCGCGUGCCGCACGUAACG
GUUCCGUUGGCGUAAUGGUAACGCGUCUGCCUCCUAAGGAGAAGACUGCGGGUUAGAGUCCCGUGCGGAACG
GUUCCGUUGGCGUAAUGGUAACGCGUCUGCCUCCUAAGGAGAAGACUGCGGGUUAGAGUCCCGACCGGAACG
GUUCCGUUGGCGUAAUGGUAACGCGUCUGCCUCCUAAGGAGAAGACUGCGGGUUAGAGUCCCGCACGGAACG
GUUCCGUUGGCGUAAUGGUAACGCGUCUGCCUCCUAAGGAGAAGACUGCGGGUUGGGGUCCCGUACGGACCG
GUUCCGUUGGCGUAAUGGUAACGCGUCUGCCUCCUAAGGAGAAGACUGCGGGUUUGAGUCCCGUACGGAACG
GUUCCGUUGGCGUAAUGGUAACGCGUCUGCCUCCUAAGGAGAAGACUGCGGGUUUGAGUCCCGUGAGGAACG
GUUCCGUUGGCGUAAUGGUAACGCGUCUGCCUCCUAAGGAGAAGACUGCGGGUUUGAGUCCCGUACCGAACG
